This note sets out measurements from ChEMBL document CHEMBL1148420, “Identification and synthesis of [1,2,4]triazolo[3,4-a]phthalazine derivatives as high-affinity ligands to the alpha 2 delta-1 subunit of voltage gated calcium channel” (Bioorg Med Chem Lett, 2004).

Molecules are shown by their SMILES.

T1 sequence (P54289 25-956 limits assumed): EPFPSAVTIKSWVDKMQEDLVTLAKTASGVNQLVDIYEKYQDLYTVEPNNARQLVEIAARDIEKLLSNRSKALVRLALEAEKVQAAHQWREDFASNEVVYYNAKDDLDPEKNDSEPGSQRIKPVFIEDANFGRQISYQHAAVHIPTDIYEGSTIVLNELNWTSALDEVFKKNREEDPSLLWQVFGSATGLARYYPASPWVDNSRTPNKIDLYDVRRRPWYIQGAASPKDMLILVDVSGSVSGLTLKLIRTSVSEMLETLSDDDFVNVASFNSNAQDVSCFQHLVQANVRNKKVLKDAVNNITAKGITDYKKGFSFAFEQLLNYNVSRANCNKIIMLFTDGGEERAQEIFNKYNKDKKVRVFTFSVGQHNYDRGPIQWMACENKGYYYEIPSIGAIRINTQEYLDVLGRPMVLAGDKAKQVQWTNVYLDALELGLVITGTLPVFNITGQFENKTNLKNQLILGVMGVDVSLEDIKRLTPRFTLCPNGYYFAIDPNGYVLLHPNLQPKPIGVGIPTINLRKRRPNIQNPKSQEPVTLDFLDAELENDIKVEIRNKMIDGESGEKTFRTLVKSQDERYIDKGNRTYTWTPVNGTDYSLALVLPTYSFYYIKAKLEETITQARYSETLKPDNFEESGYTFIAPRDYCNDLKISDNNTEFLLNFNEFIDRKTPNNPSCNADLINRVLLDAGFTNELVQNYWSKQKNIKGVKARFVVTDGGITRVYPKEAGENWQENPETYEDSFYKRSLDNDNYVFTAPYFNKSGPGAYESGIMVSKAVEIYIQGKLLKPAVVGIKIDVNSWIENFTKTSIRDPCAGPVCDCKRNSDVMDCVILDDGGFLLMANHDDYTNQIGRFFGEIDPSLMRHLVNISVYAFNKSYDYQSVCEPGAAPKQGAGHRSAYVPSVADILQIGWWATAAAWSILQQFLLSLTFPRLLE
T1 sequence (P54289 957-1103 limits assumed): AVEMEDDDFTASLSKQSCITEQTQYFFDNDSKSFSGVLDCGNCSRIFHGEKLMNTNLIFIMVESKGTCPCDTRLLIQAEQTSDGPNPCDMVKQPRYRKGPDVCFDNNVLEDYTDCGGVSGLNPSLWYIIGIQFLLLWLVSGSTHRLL

For the first assay, the target named is T1, Voltage-dependent calcium channel subunit alpha-2/delta-1 (Homo sapiens, UniProt P54289). In words: Binding affinity against alpha2 delta-1 subunit of voltage-gated calcium channel in human. The method, boiled down:
(§1)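 [3H]gabapentin displacement binding on A710 membranes (HEK 293 cells stably transfected with human α1B, β3a and α2δ-1b subunits), following a literature method.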
For `CN(CCc1ccccc1)Cc1cccc(COc2nn3c(C(F)(F)F)nnc3c3ccccc23)n1`, the IC50 (commonly the concentration needed to halve the response being measured) is 10000 nM.

With `CC(C)(Cc1ccccc1)NCc1cccc(COc2nn3c(C(F)(F)F)nnc3c3ccccc23)n1`, the IC50 came to 10000 nM. Still for that read-out and setting: next, `Cc1ccc(CCNCc2cccc(COc3nn4c(C(F)(F)F)nnc4c4ccccc34)n2)cc1`: 260 nM; `C[C@@H](NCCc1ccccc1)c1cccc(COc2nn3c(C(F)(F)F)nnc3c3ccccc23)n1`: 10000 nM. With `[3H]c1cccc(CCN[C@@H](C)c2cccc(COc3nn4c(C(F)(F)F)nnc4c4ccccc34)n2)c1`, the IC50 turned out to be 30 nM. On to `CC(NCCc1ccccc1)c1cccc(COc2nn3c(C(F)(F)F)nnc3c3ccccc23)n1` (racemic), for which the IC50 worked out at 36 nM.

Turning to `CC(C)C(NCCc1ccccc1)c1cccc(COc2nn3c(C(F)(F)F)nnc3c3ccccc23)n1` (racemic), the IC50 was determined as 174 nM. Still for that read-out and setting: next, `CCC(NCCc1ccccc1)c1cccc(COc2nn3c(C(F)(F)F)nnc3c3ccccc23)n1` (racemic): 183 nM; `CC(CNCc1cccc(COc2nn3c(C(F)(F)F)nnc3c3ccccc23)n1)c1ccccc1` (racemic): 198 nM. Take `CC(Cc1ccccc1)NCc1cccc(COc2nn3c(C(F)(F)F)nnc3c3ccccc23)n1` (racemic): the IC50 turned out to be 1370 nM.

Consider `Fc1cccc(CCNCc2cccc(COc3nn4c(C(F)(F)F)nnc4c4ccccc34)n2)c1`, for which the IC50 was 161 nM.

For `Fc1ccc(CCNCc2cccc(COc3nn4c(C(F)(F)F)nnc4c4ccccc34)n2)cc1`, the IC50 turned out to be 630 nM.

Regarding `C[C@@H](Cc1ccccc1)NCc1cccc(COc2nn3c(C(F)(F)F)nnc3c3ccccc23)n1`, the IC50 turned out to be 700 nM. In the case of `Cc1cccc(CCNC(C)c2cccc(COc3nn4c(C(F)(F)F)nnc4c4ccccc34)n2)c1` (racemic), the IC50 came to 29 nM. For the compound `Cc1cccc(CCNCc2cccc(COc3nn4c(C(F)(F)F)nnc4c4ccccc34)n2)c1`, the IC50 amounted to 15 nM.

On to `C[C@H](NCCc1ccccc1)c1cccc(COc2nn3c(C(F)(F)F)nnc3c3ccccc23)n1`, for which the IC50 is 30 nM.

On to `Cc1ccccc1CCNCc1cccc(COc2nn3c(C(F)(F)F)nnc3c3ccccc23)n1`, for which the IC50 was 448 nM. For `C[C@H](NCCc1cccc(Br)c1)c1cccc(COc2nn3c(C(F)(F)F)nnc3c3ccccc23)n1`, the half-maximal inhibitory concentration (IC50) came out at 28 nM. For the compound `FC(F)(F)c1nnc2c3ccccc3c(OCc3cccc(CNC4C[C@H]4c4ccccc4)n3)nn12` (mixture of isomers), the IC50 turned out to be 229 nM.

The next assay deals with T1, Voltage-dependent calcium channel subunit alpha-2/delta-1. The experiment in a line: Binding affinity against alpha-2 delta-1 subunit of voltage gated subunit of Ca+2 channel in human. The method, boiled down: as §1
Consider `c1ccc(CCNCc2cccc(COc3nn4c(C5CC5)nnc4c4ccccc34)n2)cc1`, for which the IC50 is 272 nM.

For the compound `COc1cccc(CCNCc2cccc(COc3nn4c(C(F)(F)F)nnc4c4ccccc34)n2)c1`, the IC50 came out at 116 nM. In the case of `COCc1nnc2c3ccccc3c(OCc3cccc(CNCCc4ccccc4)n3)nn12`, the IC50 was determined as 131 nM.

On to `c1ccc(CCNCc2cccc(COc3nn4cnnc4c4ccccc34)n2)cc1`, for which the IC50 amounted to 230 nM. Take `Cc1nnc2c3ccccc3c(OCc3cccc(CNCCc4ccccc4)n3)nn12`: the IC50 amounted to 145 nM. For the compound `CC(C)c1nnc2c3ccccc3c(OCc3cccc(CNCCc4ccccc4)n3)nn12`, the IC50 came out at 342 nM. Still for that read-out and setting: as for `CCc1nnc2c3ccccc3c(OCc3cccc(CNCCc4ccccc4)n3)nn12`, the figure is 241 nM. Same read-out and setting: next, `c1ccc(CCNCc2cccc(COc3nn4c(C5CCCCC5)nnc4c4ccccc34)n2)cc1`: 145 nM. Consider `c1ccc(CCNCc2cccc(COc3nn4c(-c5ccccc5)nnc4c4ccccc34)n2)cc1`, for which the IC50 was found to be 195 nM. In the case of `FC(F)(F)c1nnc2c3ccccc3c(OCc3cccc(CNCCc4ccccc4)n3)nn12`, the IC50 turned out to be 72 nM.

On to `Cc1cc(-c2nnc3c4ccccc4c(OCc4cccc(CNCCc5ccccc5)n4)nn23)no1`, for which the IC50 was found to be 220 nM. As to `Fc1ccccc1CCNCc1cccc(COc2nn3c(C(F)(F)F)nnc3c3ccccc23)n1`, the IC50 was 291 nM. For `CSc1nnc2c3ccccc3c(OCc3cccc(CNCCc4ccccc4)n3)nn12`, the IC50 worked out at 194 nM. With `COc1ccc(CCNCc2cccc(COc3nn4c(C(F)(F)F)nnc4c4ccccc34)n2)cc1`, the IC50 came to 829 nM.
